Results taken from ChEMBL document CHEMBL1671683, “Activity of linezolid in an in vitro pharmacokinetic-pharmacodynamic model using different dosages and Staphylococcus aureus and Enterococcus faecalis strains with and without a hypermutator phenotype” (Antimicrob Agents Chemother, 2010).

Tests used:
Enterococcus faecalis [1] = assay: Bactericidal activity against 12.5 hrs peripheral compartment culture samples of Enterococcus faecalis ATCC 29212 in two-compartment pharmacokinetic/pharmacodynamic model assessed as effect on bacterial count at 200 mg, bid administered as 0.5 hr infusion; assay type: functional
In short: (§1)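 An 18-h culture concentrated 50-fold was injected into the peripheral compartment 3 h pre-sampling (~10^8 CFU/ml E. faecalis, 10^9 S. aureus). Counts came from dilution plating (detection limit 2–3 log10 CFU/ml), expressed as Δlog CFU/ml from treatment start. Run in duplicate.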

Staphylococcus aureus [2] = assay: Bactericidal activity against 1 hr peripheral compartment culture samples of Staphylococcus aureus RN4220 MutS2 in two-compartment pharmacokinetic/pharmacodynamic model assessed as effect on bacterial count at 600 mg, bid administered as 0.5 hr infusion; assay type: functional
In short: (§2)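 Two-compartment hollow-fibre model in cation-adjusted, protein-free MH broth, 37°C. Linezolid given as simulated 0.5-h infusion twice daily. Inoculum grown 18 h, concentrated 50-fold and placed in the peripheral compartment 3 h before t0. Peripheral samples at set times counted by dilution plating. First 10-fold dilution not plated, limiting detection to 2–3 log10 CFU/ml. Δlog CFU/ml taken from t0 count. Duplicates.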

Enterococcus faecalis [3] = assay: Bactericidal activity against 0.5 hrs peripheral compartment culture samples of Enterococcus faecalis Ef1497 MutM3 in two-compartment pharmacokinetic/pharmacodynamic model assessed as effect on bacterial count at 600 mg, bid administered as 0.5 hr infusion; assay type: functional; in short: as §2
[4] = Total clearance in two-compartment pharmacokinetic/pharmacodynamic model at 600 mg, bid administered as 0.5 hrs infusion; assay type: ADME, organism-based; details: iv
Enterococcus faecalis [5] = assay: AUBC (0 to 24 hrs) in Enterococcus faecalis ATCC 29212 in two-compartment pharmacokinetic/pharmacodynamic model at 600 mg, bid administered as 0.5 hr infusion for 2 days; assay type: functional
In short: (§3)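 Hollow-fibre two-compartment model in cation-adjusted, protein-free MH broth at 37°C. Human total-plasma linezolid profile simulated as 0.5-h infusion every 12 h for 48 h. Concentrated 18-h culture injected into the peripheral compartment 3 h before first sample, giving about 10^8 (E. faecalis) or 10^9 (S. aureus) CFU/ml. Viable counts by dilution plating over 0–24 h. Area indices calculated versus growth control curve. Duplicate runs.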

[6] = Volume of distribution at steady state in two-compartment pharmacokinetic/pharmacodynamic model at 800 mg, bid administered as 0.5 hrs infusion; assay type: ADME, organism-based; details: iv, read-out: Vdss
Enterococcus faecalis [7] = assay: Bactericidal activity against 0.5 hrs peripheral compartment culture samples of Enterococcus faecalis Ef1497 in two-compartment pharmacokinetic/pharmacodynamic model assessed as effect on bacterial count at 800 mg, bid administered as 0.5 hr infusion; assay type: functional; in short: as §2
Enterococcus faecalis [8] = assay: Bactericidal activity against 48 hrs peripheral compartment culture samples of Enterococcus faecalis Ef1497 MutM3 in two-compartment pharmacokinetic/pharmacodynamic model assessed as effect on bacterial count at 600 mg, bid administered as 0.5 hr infusion; assay type: functional; in short: as §1
Staphylococcus aureus [9] = assay: Bactericidal activity against 12.5 hrs peripheral compartment culture samples of Staphylococcus aureus RN4220 in two-compartment pharmacokinetic/pharmacodynamic model assessed as effect on bacterial count at 600 mg, bid administered as 0.5 hr infusion; assay type: functional; in short: as §1
[10] = Residual concentration at the end of the administration interval in two-compartment pharmacokinetic/pharmacodynamic model at 200 mg, bid administered as 0.5 hr infusion over 24 hrs; assay type: ADME; details: in vivo, iv
Enterococcus faecalis [11] = assay: Bactericidal activity against 14 hrs peripheral compartment culture samples of Enterococcus faecalis Ef1497 MutM3 in two-compartment pharmacokinetic/pharmacodynamic model assessed as effect on bacterial count at 200 mg, bid administered as 0.5 hr infusion; assay type: functional; in short: as §1
[12] = Tmax in two-compartment pharmacokinetic/pharmacodynamic model at 800 mg, bid administered as 0.5 hrs infusion; assay type: ADME, organism-based; details: iv
In short: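 Two-compartment in vitro hollow-fibre model in cation-adjusted, protein-free Mueller-Hinton broth at 37°C. Human total-plasma linezolid profile simulated as 0.5-h infusion every 12 h for 48 h, computer-controlled syringe pump into central compartment. […] Peripheral samples assayed by validated HPLC-UV (quantification limit 0.39 μg/ml). Tmax read directly from concentration-time profiles. Run in duplicate.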

Staphylococcus aureus [13] = assay: Bactericidal activity against 24 hrs peripheral compartment culture samples of Staphylococcus aureus RN4220 in two-compartment pharmacokinetic/pharmacodynamic model assessed as effect on bacterial count at 600 mg, bid administered as 0.5 hr infusion; assay type: functional; in short: as §1
Staphylococcus aureus [14] = assay: Bactericidal activity against 0.5 hrs peripheral compartment culture samples of Staphylococcus aureus RN4220 MutS2 in two-compartment pharmacokinetic/pharmacodynamic model assessed as effect on bacterial count at 600 mg, bid administered as 0.5 hr infusion; assay type: functional; in short: as §2
Enterococcus faecalis [15] = assay: Bactericidal activity against 2 hrs peripheral compartment culture samples of Enterococcus faecalis Ef1497 in two-compartment pharmacokinetic/pharmacodynamic model assessed as effect on bacterial count at 800 mg, bid administered as 0.5 hr infusion; assay type: functional; in short: as §1
Enterococcus faecalis [16] = assay: Bactericidal activity against 14 hrs peripheral compartment culture samples of Enterococcus faecalis Ef1497 MutM3 in two-compartment pharmacokinetic/pharmacodynamic model assessed as effect on bacterial count at 600 mg, bid administered as 0.5 hr infusion; assay type: functional; in short: as §1
Staphylococcus aureus [17] = assay: Bactericidal activity against 48 hrs peripheral compartment culture samples of Staphylococcus aureus RN4220 in two-compartment pharmacokinetic/pharmacodynamic model assessed as effect on bacterial count at 600 mg, bid administered as 0.5 hr infusion; assay type: functional
In short: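 An 18-h culture was concentrated 50-fold by centrifugation and injected into the peripheral compartment 3 h before first sampling, giving about 10^9 CFU/ml exponential growth. Linezolid was simulated as a 0.5-h infusion every 12 h. Samples taken from 0 to 48 h were counted by dilution plating on MH agar; the first 10-fold dilution was not plated (detection limit 2–3 log10 CFU/ml). Effect was expressed as Δlog CFU/ml from treatment start. Run in duplicate.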

Enterococcus faecalis [18] = assay: Bactericidal activity against 12.5 hrs peripheral compartment culture samples of Enterococcus faecalis Ef1497 in two-compartment pharmacokinetic/pharmacodynamic model assessed as effect on bacterial count at 800 mg, bid administered as 0.5 hr infusion; assay type: functional; in short: as §1
[19] = system: Staphylococcus aureus subsp. aureus RN4220; assay: AUBC (0 to 24 hrs) in Staphylococcus aureus RN4220MutS2 in two-compartment pharmacokinetic/pharmacodynamic model at 600 mg, bid administered as 0.5 hr infusion for 2 days; assay type: functional; in short: as §3
[20] = Mean residence time in two-compartment pharmacokinetic/pharmacodynamic model at 600 mg, bid administered as 0.5 hr infusion over 24 hrs; assay type: ADME, organism-based; details: in vivo, iv
Enterococcus faecalis [21] = assay: AUBC (0 to 24 hrs) in Enterococcus faecalis ATCC 29212 in two-compartment pharmacokinetic/pharmacodynamic model at 200 mg, bid administered as 0.5 hr infusion for 2 days; assay type: functional; in short: as §3
Enterococcus faecalis [22] = assay: ABBC (0 to 24 hrs) in Enterococcus faecalis Ef1497 MutM3 in two-compartment pharmacokinetic/pharmacodynamic model at 600 mg, bid administered as 0.5 hr infusion for 2 days; assay type: functional; in short: as §3
Enterococcus faecalis [23] = assay: Bactericidal activity against 12 hrs peripheral compartment culture samples of Enterococcus faecalis Ef1497 in two-compartment pharmacokinetic/pharmacodynamic model assessed as effect on bacterial count at 800 mg, bid administered as 0.5 hr infusion; assay type: functional; in short: as §1

CC(=O)NC[C@H]1CN(c2ccc(N3CCOCC3)c(F)c2)C(=O)O1 [LINEZOLID]
log10CFU/ml (Enterococcus faecalis [1]): 0.26
log10CFU/ml (Staphylococcus aureus [2]): 0.02
log10CFU/ml (Enterococcus faecalis [3]): -0.01
clearance [4]: 232 mL/min
AUBC (Enterococcus faecalis [5]): 217.8 log10CFU/ml.hr
Vd [6]: 104 L
log10CFU/ml (Enterococcus faecalis [7]): 0.08
log10CFU/ml (Enterococcus faecalis [8]): 0.45
log10CFU/ml (Staphylococcus aureus [9]): -0.26
Drug uptake [10]: 0.31 µg/mL
log10CFU/ml (Enterococcus faecalis [11]): 0.41
Tmax [12]: 0.5 h
log10CFU/ml (Staphylococcus aureus [13]): -0.17
log10CFU/ml (Staphylococcus aureus [14]): -0.21
log10CFU/ml (Enterococcus faecalis [15]): -0.13
log10CFU/ml (Enterococcus faecalis [16]): 0.28
log10CFU/ml (Staphylococcus aureus [17]): 0.32
log10CFU/ml (Enterococcus faecalis [18]): -0.03
AUBC [19]: 228.8 log10CFU/ml.hr
MRT [20]: 8.1 h
AUBC (Enterococcus faecalis [21]): 214 log10CFU/ml.hr
ABBC (Enterococcus faecalis [22]): -2.66 log10CFU/ml.hr
log10CFU/ml (Enterococcus faecalis [23]): -0.16
